Where “and” joins values, the source holds several entries; their conditions need not be identical. Equal entries are not always repeated.
Test system: Fibroblast
Test: Multiplex assay against human fibroblast
Assay type: toxicity, cell-based
Procedure, shortened: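 Per cents of healthy-nucleus cells form the tubulin, mitochondrial-mass and membrane-permeability phenotype values. Live cells were stained at seeding with Hoechst33342, BioTracker Green Microtubule Cytoskeleton Dye, MitoTracker Red and Annexin V Alexa Fluor 680. After compound addition they were imaged on a CQ1 microscope at 37°C and 5% CO2, and CellPathfinder machine-learning gating split them into Hoechst high-intensity objects or normal cells, normal cells into healthy, pyknosed or fragmented nuclei, and pyknosed cells into mitotic or apoptotic.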

[1] = 12 h, 1 µM, compound concentration 1 uM
[2] = 12 h, 10 µM, compound concentration 10 uM
[3] = 24 h, 1 µM, compound concentration 1 uM
[4] = 24 h, 10 µM, compound concentration 10 uM
[5] = 48 h, 1 µM, compound concentration 1 uM
[6] = 48 h, 10 µM, compound concentration 10 uM

SMILES: CC(C)CNc1nc(N2CCN(CC3CCCOC3)CC2)ncc1C(=O)NCc1ccccc1 (centres undefined)
- Population Apoptotic (%) [1]: 34% and 80.22%
- Population Fragmented Nuclei (%) [1]: 39.83% and 19.74%
- Population Healthy Nuclei (%) [1]: 17.8% and 20.39%
- Population Hoechst High Intensity Objects (%) [1]: 0%
- Population Membrane Permeable-Phenotype (%) [1]: 9.52% and 19.35%
- Population Mitochondria Different-Phenotype (%) [1]: 9.52% and 6.45%
- Population Normal (%) [1]: 100%
- Population Pyknosed Nuclei (%) [1]: 42.37% and 59.87%
- Total Cell Count [1]: 118 and 152
- Population Apoptotic (%) [2]: 39.68% and 87.25%
- Population Fragmented Nuclei (%) [2]: 33.58% and 21.43%
- Population Healthy Nuclei (%) [2]: 19.4% and 12.34%
- Population Hoechst High Intensity Objects (%) [2]: 0%
- Population Mitochondria Different-Phenotype (%) [2]: 57.69% and 63.16%
- Population Normal (%) [2]: 100%
- Population Pyknosed Nuclei (%) [2]: 47.01% and 66.23%
- Population Tubulin-Different-Phenotype (%) [2]: 57.69% and 94.74%
- Total Cell Count [2]: 134 and 154
- Population Apoptotic (%) [3]: 32.61% and 81.58%
- Population Healthy Nuclei (%) [3]: 30.28% and 37.59%
- Population Hoechst High Intensity Objects (%) [3]: 0%
- Population Membrane Permeable-Phenotype (%) [3]: 9.09% and 24.53%
- Population Mitochondria Different-Phenotype (%) [3]: 24.24% and 15.09%
- Population Normal (%) [3]: 100%
- Population Pyknosed Nuclei (%) [3]: 42.2% and 53.9%
- Population Tubulin-Different-Phenotype (%) [3]: 39.39% and 67.92%
- Total Cell Count [3]: 109 and 141
- Population Apoptotic (%) [4]: 59.65% and 72.31%
- Population Fragmented Nuclei (%) [4]: 28.46% and 10.32%
- Population Healthy Nuclei (%) [4]: 27.69% and 47.74%
- Population Hoechst High Intensity Objects (%) [4]: 0%
- Population Mitochondria Different-Phenotype (%) [4]: 58.33% and 47.3%
- Population Mitotic Cells (%) [4]: 40.35% and 27.69%
- Population Normal (%) [4]: 100%
- Population Pyknosed Nuclei (%) [4]: 43.85% and 41.94%
- Population Tubulin-Different-Phenotype (%) [4]: 66.67% and 87.84%
- Total Cell Count [4]: 130 and 155
- Population Apoptotic (%) [5]: 33.33% and 68.42%
- Population Fragmented Nuclei (%) [5]: 15.25% and 14.4%
- Population Healthy Nuclei (%) [5]: 64.41% and 70.4%
- Population Hoechst High Intensity Objects (%) [5]: 0%
- Population Membrane Permeable-Phenotype (%) [5]: 13.16% and 19.32%
- Population Mitochondria Different-Phenotype (%) [5]: 36.84% and 19.32%
- Population Mitotic Cells (%) [5]: 66.67% and 31.58%
- Population Normal (%) [5]: 100%
- Population Pyknosed Nuclei (%) [5]: 20.34% and 15.2%
- Population Tubulin-Different-Phenotype (%) [5]: 35.53% and 67.05%
- Total Cell Count [5]: 118 and 125
- Population Apoptotic (%) [6]: 52.78% and 75%
- Population Fragmented Nuclei (%) [6]: 19.46% and 17.61%
- Population Healthy Nuclei (%) [6]: 56.38% and 72.33%
- Population Hoechst High Intensity Objects (%) [6]: 0%
- Population Mitochondria Different-Phenotype (%) [6]: 60.71% and 47.83%
- Population Mitotic Cells (%) [6]: 47.22% and 25%
- Population Normal (%) [6]: 100%
- Population Pyknosed Nuclei (%) [6]: 24.16% and 10.06%
- Population Tubulin-Different-Phenotype (%) [6]: 70.24% and 84.35%
- Total Cell Count [6]: 149 and 159

SMILES: N#Cc1ccnc(Nc2cc(C3CCN(C4COC4)CC3)cc(N3CCC(F)(F)C3)n2)c1
- Population Apoptotic (%) [1]: 14.12% and 22.64%
- Population Fragmented Nuclei (%) [1]: 18.52% and 8.85%
- Population Healthy Nuclei (%) [1]: 42.13% and 67.7%
- Population Hoechst High Intensity Objects (%) [1]: 0%
- Population Membrane Permeable-Phenotype (%) [1]: 3.3% and 2.61%
- Population Mitochondria Different-Phenotype (%) [1]: 16.48% and 9.8%
- Population Mitotic Cells (%) [1]: 85.88% and 77.36%
- Population Normal (%) [1]: 100%
- Population Pyknosed Nuclei (%) [1]: 39.35% and 23.45%
- Population Tubulin-Different-Phenotype (%) [1]: 31.87% and 33.33%
- Total Cell Count [1]: 216 and 226
- Population Apoptotic (%) [2]: 60.19% and 71.72%
- Population Fragmented Nuclei (%) [2]: 13.02% and 15.68%
- Population Healthy Nuclei (%) [2]: 36.74% and 30.81%
- Population Hoechst High Intensity Objects (%) [2]: 0% and 0.54%
- Population Mitochondria Different-Phenotype (%) [2]: 35.44% and 45.61%
- Population Mitotic Cells (%) [2]: 39.81% and 28.28%
- Population Normal (%) [2]: 100% and 99.46%
- Population Pyknosed Nuclei (%) [2]: 50.23% and 53.51%
- Population Tubulin-Different-Phenotype (%) [2]: 45.57% and 73.68%
- Total Cell Count [2]: 215 and 186
- Population Apoptotic (%) [3]: 7.81% and 14%
- Population Fragmented Nuclei (%) [3]: 19.58% and 9.81%
- Population Healthy Nuclei (%) [3]: 53.75% and 66.82%
- Population Hoechst High Intensity Objects (%) [3]: 0%
- Population Membrane Permeable-Phenotype (%) [3]: 5.43% and 4.2%
- Population Mitochondria Different-Phenotype (%) [3]: 19.38% and 23.08%
- Population Mitotic Cells (%) [3]: 92.19% and 86%
- Population Normal (%) [3]: 100%
- Population Pyknosed Nuclei (%) [3]: 26.67% and 23.36%
- Population Tubulin-Different-Phenotype (%) [3]: 29.46% and 47.55%
- Total Cell Count [3]: 240 and 214
- Population Apoptotic (%) [4]: 58.59% and 84.62%
- Population Fragmented Nuclei (%) [4]: 13.17% and 9.55%
- Population Healthy Nuclei (%) [4]: 38.54% and 39.33%
- Population Hoechst High Intensity Objects (%) [4]: 0% and 0.56%
- Population Membrane Permeable-Phenotype (%) [4]: 10.13% and 20%
- Population Mitochondria Different-Phenotype (%) [4]: 32.91% and 55.71%
- Population Mitotic Cells (%) [4]: 41.41% and 15.38%
- Population Normal (%) [4]: 100% and 99.44%
- Population Pyknosed Nuclei (%) [4]: 48.29% and 51.12%
- Population Tubulin-Different-Phenotype (%) [4]: 37.97% and 78.57%
- Total Cell Count [4]: 205 and 179
- Population Fragmented Nuclei (%) [5]: 19.03% and 11.35%
- Population Healthy Nuclei (%) [5]: 63.97% and 74.24%
- Population Hoechst High Intensity Objects (%) [5]: 0%
- Population Membrane Permeable-Phenotype (%) [5]: 2.53% and 2.94%
- Population Mitochondria Different-Phenotype (%) [5]: 21.52% and 11.18%
- Population Mitotic Cells (%) [5]: 92.86% and 57.58%
- Population Normal (%) [5]: 100%
- Population Pyknosed Nuclei (%) [5]: 17% and 14.41%
- Population Tubulin-Different-Phenotype (%) [5]: 32.91% and 54.12%
- Total Cell Count [5]: 247 and 229
- Population Apoptotic (%) [6]: 59.57% and 79.01%
- Population Fragmented Nuclei (%) [6]: 13% and 11.52%
- Population Healthy Nuclei (%) [6]: 44.84% and 46.07%
- Population Hoechst High Intensity Objects (%) [6]: 0% and 0.52%
- Population Membrane Permeable-Phenotype (%) [6]: 7% and 15.91%
- Population Mitochondria Different-Phenotype (%) [6]: 36% and 20.45%
- Population Mitotic Cells (%) [6]: 40.43% and 20.99%
- Population Normal (%) [6]: 100% and 99.48%
- Population Pyknosed Nuclei (%) [6]: 42.15% and 42.41%
- Population Tubulin-Different-Phenotype (%) [6]: 37% and 56.82%
- Total Cell Count [6]: 223 and 192

SMILES: CCOC(=O)c1cnn(-c2ccc(NC(=O)C(Cl)=C(Cl)Cl)cc2)c1C(F)(F)F
- Population Apoptotic (%) [1]: 8.82% and 15%
- Population Fragmented Nuclei (%) [1]: 15.65% and 11.22%
- Population Healthy Nuclei (%) [1]: 61.22% and 68.37%
- Population Hoechst High Intensity Objects (%) [1]: 0%
- Population Membrane Permeable-Phenotype (%) [1]: 5.56% and 0%
- Population Mitochondria Different-Phenotype (%) [1]: 6.67% and 10.45%
- Population Mitotic Cells (%) [1]: 91.18% and 85%
- Population Normal (%) [1]: 100%
- Population Pyknosed Nuclei (%) [1]: 23.13% and 20.41%
- Population Tubulin-Different-Phenotype (%) [1]: 8.89% and 11.94%
- Total Cell Count [1]: 147 and 196
- Population Apoptotic (%) [2]: 23.28% and 49.64%
- Population Fragmented Nuclei (%) [2]: 10.69% and 2.33%
- Population Healthy Nuclei (%) [2]: 16.35% and 18.02%
- Population Hoechst High Intensity Objects (%) [2]: 0%
- Population Membrane Permeable-Phenotype (%) [2]: 7.69% and 12.9%
- Population Mitotic Cells (%) [2]: 76.72% and 50.36%
- Population Normal (%) [2]: 100%
- Population Pyknosed Nuclei (%) [2]: 72.96% and 79.65%
- Population Tubulin-Different-Phenotype (%) [2]: 42.31% and 54.84%
- Total Cell Count [2]: 159 and 172
- Population Apoptotic (%) [3]: 32.35% and 26.32%
- Population Fragmented Nuclei (%) [3]: 13.42% and 8.93%
- Population Healthy Nuclei (%) [3]: 63.76% and 82.59%
- Population Hoechst High Intensity Objects (%) [3]: 0%
- Population Membrane Permeable-Phenotype (%) [3]: 1.05% and 1.08%
- Population Mitochondria Different-Phenotype (%) [3]: 5.26% and 3.78%
- Population Mitotic Cells (%) [3]: 67.65% and 73.68%
- Population Normal (%) [3]: 100%
- Population Pyknosed Nuclei (%) [3]: 22.82% and 8.48%
- Population Tubulin-Different-Phenotype (%) [3]: 12.63% and 12.43%
- Total Cell Count [3]: 149 and 224
- Population Apoptotic (%) [4]: 37.76% and 80.65%
- Population Fragmented Nuclei (%) [4]: 17.09% and 8.6%
- Population Healthy Nuclei (%) [4]: 20.89% and 24.73%
- Population Hoechst High Intensity Objects (%) [4]: 0%
- Population Membrane Permeable-Phenotype (%) [4]: 15.15% and 43.48%
- Population Mitochondria Different-Phenotype (%) [4]: 0% and 19.57%
- Population Normal (%) [4]: 100%
- Population Pyknosed Nuclei (%) [4]: 62.03% and 66.67%
- Population Tubulin-Different-Phenotype (%) [4]: 39.39% and 84.78%
- Total Cell Count [4]: 158 and 186
- Population Apoptotic (%) [5]: 35.29% and 26.67%
- Population Fragmented Nuclei (%) [5]: 12.65% and 7.11%
- Population Healthy Nuclei (%) [5]: 77.11% and 86.22%
- Population Hoechst High Intensity Objects (%) [5]: 0%
- Population Membrane Permeable-Phenotype (%) [5]: 0.78% and 1.55%
- Population Mitotic Cells (%) [5]: 64.71% and 73.33%
- Population Normal (%) [5]: 100%
- Population Pyknosed Nuclei (%) [5]: 10.24% and 6.67%
- Population Tubulin-Different-Phenotype (%) [5]: 4.69% and 11.86%
- Total Cell Count [5]: 166 and 225
- Population Apoptotic (%) [6]: 35.48% and 83.87%
- Population Fragmented Nuclei (%) [6]: 22.75% and 43.62%
- Population Healthy Nuclei (%) [6]: 58.68% and 39.89%
- Population Hoechst High Intensity Objects (%) [6]: 0%
- Population Membrane Permeable-Phenotype (%) [6]: 14.29% and 37.33%
- Population Mitochondria Different-Phenotype (%) [6]: 15.31% and 25.33%
- Population Normal (%) [6]: 100%
- Population Pyknosed Nuclei (%) [6]: 18.56% and 16.49%
- Population Tubulin-Different-Phenotype (%) [6]: 40.82% and 89.33%
- Total Cell Count [6]: 167 and 188

— ChEMBL document CHEMBL5724801, “EUbOPEN Chemogenomics Library - Multiplex” (2024)
